pIC50: −log10 of the molar value. A value given as a limit tells only on which side of the number the result lay.

One assay relates to A549. Briefly: Cytotoxicity against human A549 cells expressing wild type p53 by MTT assay. It counts as functional, cell-based. As to conditions: Homo sapiens, A549; read-out: IC50. A general note: Formazan colour is commonly taken as a measure of viable cells; call rule not given here.
As for `COc1cc(OC)c2c(C)c(C(N)=O)oc2c1C(N)=O`, the pIC50 was 4.40.
Turning to `COc1cc(OC)c2c(C)c(C=O)oc2c1Br`, the pIC50 is 4.31.
With `COc1cc(OC)c2c(C)c(C=O)oc2c1C(N)=O`, the pIC50 is 4.20.
On the same count and under the same terms, for `Cc1c(C=O)oc2c(C(N)=O)c(O)cc(O)c12` the value was 3.96; for `CCOC(=O)c1oc2cc(OCc3ccccc3)cc(OCc3ccccc3)c2c1C`, less than 4.14; for `Cc1c(C=O)oc2cc(OCc3ccccc3)cc(OCc3ccccc3)c12`, less than 4.09.
On the same count and under the same terms, with `CCOC(=O)c1oc2cc(O)cc(O)c2c1C` the figure was 4.16; with `CCOC(=O)c1oc2c(C(N)=O)c(OCc3ccccc3)cc(OCc3ccccc3)c2c1C`, greater than 5.14; with `CCOC(=O)c1oc2c(C(N)=O)c(O)cc(O)c2c1C`, 4.62.
Turning to `CCOC(=O)c1oc2c(Br)c(OC)cc(OC)c2c1C`, the pIC50 was less than 4.06.
Take `CCCNC(=O)c1oc2c(C(N)=O)c(OC)cc(OC)c2c1C`: the pIC50 is less than 4.03.
Same read-out and setting: for `COc1cc(OC)c2c(C)c(C(=O)NCc3ccccc3)oc2c1C(N)=O` the value was 4.26; for `COc1cc(OC)c2c(C)c(C(=O)Nc3ccccc3)oc2c1C(N)=O`, greater than 5.03; for `COc1cc(OC)c2c(C)c(C(=O)Nc3ccccn3)oc2c1C(N)=O`, less than 4.07.
Same read-out and setting: with `COc1cc(OC)c2c(C)c(C(=O)Nc3ccncc3)oc2c1C(N)=O` the figure was greater than 5.03.

Still in this assay, the particulars now being: a549.
Turning to `COc1cc(OC)c2c(C)c(C=O)oc2c1`, the IC50 entry is reported as “Not Active”.
On the same count and under the same terms, for `COc1cc(OC)c2c(C)c(C=O)oc2c1C#N` the value was “Not Active”.
As to `Cc1c(C=O)oc2cc(O)cc(O)c12`, the IC50 result was “Not Active”.
`CCOC(=O)c1oc2cc(OC)cc(OC)c2c1C`: the IC50 entry is reported as “Not Active”.
`CCOC(=O)c1oc2c(C#N)c(OC)cc(OC)c2c1C`: the IC50 entry is recorded as “Not Active”.
In the case of `CCOC(=O)c1oc2c(C(N)=O)c(OC)cc(OC)c2c1C`, the IC50 result is recorded as “Not Active”.

System in the next assay: not listed separately
Kind of assay: Cytotoxicity against human NSCLC-N6 cells expressing mutant p53 by MTT assay. Conditions: Homo sapiens, NSCLC-N6; read-out: IC50. It counts as functional, cell-based. The method, boiled down:
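Cells grown in RPMI 1640 and seeded in 96-well plates (NSCLC-N6 at 10⁵ cells/mL). Cells exposed to drug continuously. Growth measured colorimetrically by mitochondrial reduction of MTT to formazan, with solubilized formazan read at 570 nm. Eight replicates per concentration; control growth from 8 determinations.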
As to `COc1cc(OC)c2c(C)c(C(N)=O)oc2c1C(N)=O`, the pIC50 was 4.65.
On the same count and under the same terms, with `COc1cc(OC)c2c(C)c(C=O)oc2c1C(N)=O` the figure was 4.35; with `Cc1c(C=O)oc2c(C(N)=O)c(O)cc(O)c12`, 4.22.
Still for that read-out and setting: with `CCOC(=O)c1oc2cc(OCc3ccccc3)cc(OCc3ccccc3)c2c1C` the figure was less than 4.14; with `Cc1c(C=O)oc2cc(OCc3ccccc3)cc(OCc3ccccc3)c12`, less than 4.09; with `CCOC(=O)c1oc2cc(O)cc(O)c2c1C`, 4.18.
On to `CCOC(=O)c1oc2c(C(N)=O)c(OCc3ccccc3)cc(OCc3ccccc3)c2c1C`, for which the pIC50 was greater than 5.14.
Take `CCOC(=O)c1oc2c(C(N)=O)c(O)cc(O)c2c1C`: the pIC50 is 4.48.
Take `CCOC(=O)c1oc2c(Br)c(OC)cc(OC)c2c1C`: the pIC50 is less than 4.06.
Same read-out and setting: for `CCCNC(=O)c1oc2c(C(N)=O)c(OC)cc(OC)c2c1C` the value was less than 4.03.
As to `COc1cc(OC)c2c(C)c(C(=O)NCc3ccccc3)oc2c1C(N)=O`, the pIC50 is less than 4.09.
The same measure, in the same setting: for `COc1cc(OC)c2c(C)c(C(=O)Nc3ccccc3)oc2c1C(N)=O` the value was greater than 5.03; for `COc1cc(OC)c2c(C)c(C(=O)Nc3ccccn3)oc2c1C(N)=O`, less than 4.07.
Regarding `COc1cc(OC)c2c(C)c(C(=O)Nc3ccncc3)oc2c1C(N)=O`, the pIC50 was greater than 5.03.

The assay is the same for the next values; noted with them: nsclc-n6.
For the compound `COc1cc(OC)c2c(C)c(C=O)oc2c1`, the IC50 entry was “Not Active”.
On the same count and under the same terms, for `COc1cc(OC)c2c(C)c(C=O)oc2c1Br` the value was “Not Active”; for `COc1cc(OC)c2c(C)c(C=O)oc2c1C#N`, “Not Active”.
Still for that read-out and setting: for `Cc1c(C=O)oc2cc(O)cc(O)c12` the value was “Not Active”; for `CCOC(=O)c1oc2cc(OC)cc(OC)c2c1C`, “Not Active”; for `CCOC(=O)c1oc2c(C#N)c(OC)cc(OC)c2c1C`, “Not Active”.
On the same count and under the same terms, with `CCOC(=O)c1oc2c(C(N)=O)c(OC)cc(OC)c2c1C` the entry was “Not Active”.

As usually defined, the pIC50 is the IC50 on a negative log10 scale, so that one unit is a factor of ten.

(Values after ChEMBL document CHEMBL2434874, “Synthesis and antiproliferative activity of benzofuran-based analogs of cercosporamide against non-small cell lung cancer cell lines” (Eur J Med Chem, 2013).)
